How the values were obtained:
[1] = test system: HbA1c; test: PK/PD model relating tPDE4i to HbA1c in db/db mice; format: in vivo
How it was run: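 Once-daily dosing of db/db mice for 28 days: test compound at 1, 3 or 10 mg/kg/day, reference PDE4 inhibitor at 0.3, 1 or 3 mg/kg/day, its N-oxide metabolite at 3 mg/kg/day, vehicle 4% methocel. HbA1c read on days -1, 14 and 28. Emax model links HbA1c rise over time to individual tPDE4i. Fit by nonlinear mixed-effects modelling with FOCE-interaction; checked by visual predictive check (200 simulations).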

[2] = test system: HbA1c; conditions: clinical setting; cited from earlier work
[3] = test system: diabetic mouse model; conditions: cited from earlier work
[4] = Unbound fraction in mouse plasma in vitro; format: in vitro ADME
[5] = test system: PDE4; test: Total PDE4 inhibition; format: in vivo; conditions: db/db mice, geometric mean; for Complete tPDE4i: roflumilast + roflumilast N-oxide
[6] = Population pharmacokinetic analysis in db/db mice; format: in vivo; conditions: after roflumilast-N-oxide dosing
[7] = roflumilast N-oxide 3 mg/kg/day

O=C(Nc1c(Cl)c[n+]([O-])cc1Cl)c1ccc(OC(F)F)c(OCC2CC2)c1 [roflumilast(‐N‐oxide)]
PDE50 (tPDE4i leading to half-maximum effect on HbA1c) ([1]; final PK/PD model estimate, 28 days): 27.1

O=C(Nc1c(Cl)cncc1Cl)c1ccc(OC(F)F)c(OCC2CC2)c1 [roflumilast]
Dose required to reach half-maximum effect on HbA1c ([1]; calculated from PDE50): 5.9 mg/kg | HbA1c levels [2]: significantly reduced | Antidiabetic efficacy [3]: significant antidiabetic efficacy | fraction unbound [4]: 0.037 | tPDE4irof ([5]; roflumilast 0.3 mg/kg/day): 0.744 | tPDE4irofNO ([5]; roflumilast 0.3 mg/kg/day): 0.731 | Complete tPDE4i ([5]; roflumilast 0.3 mg/kg/day): 1.49 | tPDE4irof ([5]; roflumilast 1 mg/kg/day): 2.23 | tPDE4irofNO ([5]; roflumilast 1 mg/kg/day): 2.31 | tPDE4irof ([5]; roflumilast 3 mg/kg/day): 6.56 | tPDE4irofNO ([5]; roflumilast 3 mg/kg/day): 7.18 | Complete tPDE4i ([5]; roflumilast 3 mg/kg/day): 13.8

O=C(Nc1c(Cl)c[n+]([O-])cc1Cl)c1ccc(OC(F)F)c(OCC2CC2)c1 [roflumilast‐N‐oxide]
Exposure of roflumilast relative to roflumilast-N-oxide [6]: 2.6 % of roflumilast‐N‐oxide | Apparent roflumilast clearance ([6]; two-compartment model): 41.8 L/h | Apparent roflumilast-N-oxide clearance ([6]; two-compartment model): 1.09 L/h | tPDE4irof [5, 7]: 0.375 | tPDE4irofNO [5, 7]: 22.1 | Complete tPDE4i [5, 7]: 22.5

— paper PMC5421726 (Clinical and Translational Science, 2017)
